STAT3 act = IL-6 driven STAT3 reporter potentiators, primary screen, U3A cells, luciferase, luminescence, MLSCN library; hit rate 0.91% among 190,000; activation (% of control), % at 5.6 µM; IL-6 STAT3-luciferase reporter; 100% = signal with IL-6 EC80 alone; AID 871, 2007;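 active = activation above the screen-wide mean of compound activation plus 3 SD, cut at about 130% in these data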;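 note: 0% = background luminescence of wells with medium and substrate only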
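Detection: reporter luminescence signal / Assay system: STAT1-lacking human U3A cells, STAT3 luciferase reporter / Incubation: compound pre-incubation 1 h before IL-6, then 6 h stimulation at 37 °C / Control set: IL-6-only high control / Read-out: % activation relative to IL-6 control / Probe or stimulus: Interleukin-6, 33 ng/mL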
Cl transport mod = KCC2 cotransporter modulators, thallium flux, primary screen, cell-based, HEK293 KCC2, FluoZin-2 fluorescence, MLSMR | KCC2 cells, thallium flux FluoZin-2 fluorescence | B-score of Tl+ flux slope (higher = more flux/activation; lower = inhibition) at 10 µM | AID 1456, 2008 | hit rate 2.2% among 190,000;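 active = thallium flux slope and its plate-corrected score both differing from the plate sample mean at a set confidence after two filtering rounds, in either direction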;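 note: slope of fluorescence scaled to starting intensity during 10 to 20 s after thallium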
Target sequence (Q9H2X9 whole entry, looked up): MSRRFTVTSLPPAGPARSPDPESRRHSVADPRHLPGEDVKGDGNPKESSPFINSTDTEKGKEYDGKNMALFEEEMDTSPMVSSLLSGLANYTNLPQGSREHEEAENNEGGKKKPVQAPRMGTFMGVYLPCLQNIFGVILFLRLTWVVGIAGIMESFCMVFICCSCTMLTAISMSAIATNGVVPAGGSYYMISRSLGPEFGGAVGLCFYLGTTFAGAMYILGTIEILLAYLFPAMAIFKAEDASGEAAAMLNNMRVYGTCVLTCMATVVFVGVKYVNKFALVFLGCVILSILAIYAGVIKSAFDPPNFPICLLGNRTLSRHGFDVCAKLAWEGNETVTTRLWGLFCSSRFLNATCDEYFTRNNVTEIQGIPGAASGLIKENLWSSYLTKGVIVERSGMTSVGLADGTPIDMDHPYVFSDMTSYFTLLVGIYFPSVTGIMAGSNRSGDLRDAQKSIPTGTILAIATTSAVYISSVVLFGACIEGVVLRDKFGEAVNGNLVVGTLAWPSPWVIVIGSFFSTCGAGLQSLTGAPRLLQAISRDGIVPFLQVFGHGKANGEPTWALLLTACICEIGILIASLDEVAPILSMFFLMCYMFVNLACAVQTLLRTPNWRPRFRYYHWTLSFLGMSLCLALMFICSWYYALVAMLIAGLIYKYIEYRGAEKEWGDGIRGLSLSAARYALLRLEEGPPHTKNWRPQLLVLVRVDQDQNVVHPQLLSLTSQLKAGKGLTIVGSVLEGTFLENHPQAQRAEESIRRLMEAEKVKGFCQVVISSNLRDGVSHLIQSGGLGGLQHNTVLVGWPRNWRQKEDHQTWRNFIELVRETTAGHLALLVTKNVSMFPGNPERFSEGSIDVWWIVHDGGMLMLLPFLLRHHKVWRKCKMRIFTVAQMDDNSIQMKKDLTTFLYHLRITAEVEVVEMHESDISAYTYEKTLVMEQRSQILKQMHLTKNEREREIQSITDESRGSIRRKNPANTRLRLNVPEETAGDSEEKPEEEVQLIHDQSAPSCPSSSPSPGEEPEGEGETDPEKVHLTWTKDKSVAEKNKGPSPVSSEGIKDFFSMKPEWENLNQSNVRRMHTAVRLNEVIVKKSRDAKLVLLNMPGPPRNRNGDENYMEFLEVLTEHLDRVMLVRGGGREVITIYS
STAT3 blocker = IL-6 driven STAT3 reporter inhibitors, primary screen, U3A cells, luciferase, luminescence, MLSCN library | inhibition, % at 5.5 µM | hit rate 0.89% among 190,000 | IL-6 STAT3-luciferase reporter; host cell line lacks STAT1 | AID 862, 2007;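 active = inhibition above the mean inhibition across all screened compounds plus 3 SD, cut at about 44% in these data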;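 note: 0% = DMSO only wells and 100% = 100 µM nifuroxazide control wells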
STAT1 act = STAT1 signaling activators, primary screen, cell-based, HTS, luciferase reporter; NIH 3T3 STAT1-luciferase reporter, IFN-gamma, luminescence; 100% = IFN-gamma alone, no compound; activation (% of control), % at 5.5 µM; hit rate 2.6% among 200,000; AID 932, 2007;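 active = activation above the screen-wide mean activation plus 3 SD, cut at about 130% in these data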;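 note: raw ratio to IFN-gamma control signal so 100% means no change and 0% no light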
STAT1 inh = STAT1 signaling inhibitors, primary screen, cell-based, HTS, luciferase reporter. NIH 3T3 STAT1-luciferase reporter, IFN-gamma, luminescence. inhibition, % at 5.5 µM. hit rate 0.35% among 200,000;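 active = inhibition above a set limit, the mean inhibition across all tested compounds plus 3 SD, cut at about 34% in these data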;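 note: 0% = IFN-gamma with DMSO and 100% = IFN-gamma with 300 µM nifuroxazide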
HSV augment = enhancers of HSV replication in host cells, fold increase, host cell viability; HSV replication augmentation in cells; maximum fold increase; hit rate 0.005% among 220,000; in the data active = maximum fold increase above about 1.5; inconclusive = no clear call, values can overlap the other calls; tested in PC3 cells
KCC2 sec1 = KCC2 modulators in sodium-free buffer, confirmation, cell-based, HEK293 KCC2, thallium flux, secondary assay. shares compounds with Cl transport mod. FluoZin2 fluorescence; hits give high values. normalised thallium flux (F/F0 slope) at 10 µM. hit rate 15% among 3,700. AID 1713, 2009;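 active = thallium flux slope above the same plate's solvent-only control mean plus 3 SD; inconclusive = the two replicate wells disagree; inactive = no significant difference from solvent-only control wells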
KCC2 bumet counter = thallium flux persisting under bumetanide in KCC2 cells, confirmation, counter-screen for KCC2 modulator project, cell-based, HEK293 KCC2, FluoZin2, secondary assay 3; normalized thallium flux at 10 µM; AID 1714, 2009; hit rate 49% among 3,700; HEK293-KCC2 + bumetanide/ouabain; hits give high values; shares compounds with Cl transport mod;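 active = thallium entry rate above the same plate's blocked-transporter control wells by more than 3 SD; inconclusive = the two repeat wells disagree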;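 note: raw slope of fluorescence over initial fluorescence between 10 and 20 s after thallium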
KCC2 secondary2 = KCC2 modulators without ouabain present, confirmation, cell-based, HEK293 KCC2, thallium flux, FluoZin2, secondary assay 2. shares compounds with Cl transport mod. thallium flux FluoZin2 fluorescence; actives lie on both sides; F/F0 rise rate, 10–20 s post-thallium. normalized thallium flux at 10 µM. hit rate 23% among 3,700;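 active = thallium flux slope more than 3 SD above or below the plate's solvent-only control mean, mostly below; inconclusive = the two repeat wells disagreed; inactive = no significant shift from solvent-only controls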;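 note: raw slope with 0.1% DMSO as baseline and bumetanide as block control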
HEK counter1 = thallium flux modulation in parental HEK cells, confirmation, counter-screen for KCC2 modulator project, cell-based, counterscreen 1; shares compounds with Cl transport mod; thallium flux rate (normalised fluorescence) at 10 µM; hit rate 46% among 3,700; AID 1716, 2009; HEK293 parental cells, thallium flux FluoZin2, ouabain; baseline-ratio fluorescence slope, 10–20 s after thallium;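 active = thallium flux rate significantly above the same plate's solvent-only control wells, beyond their mean plus 3 SD; inconclusive = the two replicate wells gave conflicting results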
KCC2 ouabain = KCC2 inhibitors and activators, ouabain retest, confirmation, HEK-KCC2 cells | hit rate 48% among 3,700 | AID 1717, 2009 | HEK293-KCC2, thallium flux FluoZin2 fluorescence; bidirectional: low = inhibitor, high = activator | raw Tl+ flux slope (below DMSO = inhibition, above = activation) at 10 µM | shares compounds with Cl transport mod;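 active = thallium flux slope beyond 3 SD from same-plate DMSO control mean in most replicates, usually higher, sometimes lower; inconclusive = repeat tests gave conflicting results; inactive = no significant difference from controls in most replicates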;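 note: slope of initial-normalized fluorescence between seconds 10 and 20 after thallium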
HEK293 Tl flux2 = native HEK Tl+ uptake effects, second counter-screen – HEK cells, counterscreen 2, counter-screen for KCC2 modulator project, confirmation | shares compounds with Cl transport mod | HEK293 parental, thallium flux FluoZin-2 fluorescence slope | thallium flux slope at 10 µM | hit rate 33% among 3,700 | AID 1718, 2009;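 active = thallium flux slope above the same plate's solvent-control mean plus 3 SD in both duplicate wells; inconclusive = duplicate wells that disagreed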;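 note: run without ouabain in cells lacking the KCC2 cotransporter; slope of fluorescence scaled to its starting value between 10 and 20 s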
Active calls of the source: *; i = inactive; ? = inconclusive; · = not tested or not shown. In the library only some 5.5% were active in any assay of this set; here they are far more common.

SMILES	STAT3 act	Cl transport mod	STAT3 blocker	STAT1 act	STAT1 inh	HSV augment	KCC2 sec1	KCC2 bumet counter	KCC2 secondary2	HEK counter1	KCC2 ouabain	HEK293 Tl flux2
Cc1[nH]n(-c2ccccc2)c(=O)c1/C=N/N1C(=O)c2cccc3cccc(c23)C1=O	100	24*	0	110	-10	i	?	0.02*	0.045*	0.017*	0.032*	0.017*
Cc1ccc(S(=O)(=O)NCc2ccc(C(=O)N3CCN(c4ccccn4)CC3)cc2)cc1	91	·	18	92	9	i	·	·	·	·	·	·
CC1Cc2ccccc2N1C(=O)CCn1c(=O)sc2ccccc21 (centres undefined)	·	-1.7*	·	·	·	i	0.0041*	0.0033*	0.021*	?	0.013*	?
Cc1c(O)ccc2c(CN(C)Cc3ccccc3)cc(=O)oc12	·	-6.6*	·	·	·	i	0.0074	0.0057	0.034	?	0.015*	0.011
OCC1N=C(c2ccccn2)OC1c1ccccc1 (centres undefined)	95	-5.8*	10	99	1	i	0.0072	0.007	0.03	0.0072	0.02	0.01*
NC(=O)C(c1ccc(Sc2ccccc2)nn1)c1ccc(Cl)cc1Cl (centres undefined)	105	4*	-5	96	4	i	0.008	0.0046	0.033	0.0071	0.018	0.012
CCCCCn1c(CNC(=O)CCC)nc2ccccc21	102	-4.6*	2	98	3	i	0.006	0.0039	0.032	0.0069	0.018	?
Cn1c(=O)c2c(nc(CN3CCN(C(c4ccccc4)c4ccccc4)CC3)n2CC(N)=O)n(C)c1=O	107	-2.6*	-4	97	3	i	0.011	0.0068	0.03	0.0077	0.034	?
O=S(=O)(Nc1cccc(-c2nnco2)c1)c1ccc(Cl)cc1	·	·	·	·	·	i	·	·	·	·	·	·
O=C(c1cc(COc2ccc(F)cc2Cl)on1)N1CCCC(OCc2cccnc2)C1 (centres undefined)	96	·	9	99	0	i	0.0067	0.0052	0.028	0.0071	0.014*	?
CC(/C=C/c1ccco1)=N\NC(=O)c1cc(Cl)ccc1O	103	13*	5	101	-1	i	0.016*	0.026*	0.039	?	0.032*	0.011
COc1ccc(-n2c(SCC(N)=O)nc3sc4c(c3c2=O)CCC4)cc1	94	0.58	10	97	2	i	·	·	·	·	·	·
COc1ccc2nc(/N=C\N(C)C)sc2c1	110	·	-9	112	-13	i	·	·	·	·	·	·
O=C(CN1C(=O)NC2(CCCCCC2)C1=O)N1CCC(Cc2ccccc2)CC1	100	-4.9*	3	92	8	i	0.0081	0.025*	?	0.012*	0.017*	0.01
O=C(CSc1nnc(Cc2ccccc2)n1-c1cccc(Cl)c1)NNC(=O)Cc1ccccc1	99	0.44	0	95	5	i	·	·	·	·	·	·
O=C(COc1ccc(-c2ccccc2)cc1)NNC(=O)NC1CCCCC1	108	-0.89	-2	107	-9	i	·	·	·	·	·	·
CCOC(=O)c1[nH]c2ccc(Br)cc2c1NC(=O)CCN1CCC(C(=O)OCC)CC1	108	-0.0054	-6	88	14	i	0.0091	0.0064	?	0.0078	0.018	0.011
COC(=O)c1ccc(OC(=O)CCc2cc(OC)c(OC)c(OC)c2)cc1	106	0.038	-7	106	-6	i	·	·	·	·	·	·
c1coc(CSc2ncnc3c2oc2ccccc23)c1	·	0.058	·	·	·	i	·	·	·	·	·	·
CNC(=O)C(=O)NCC1OCCN1S(=O)(=O)c1ccc2c(c1)OCCO2 (centres undefined)	99	-0.61	1	97	4	i	·	·	·	·	·	·
Clc1ccccc1-c1nc(-c2ccncc2)no1	·	-0.71	·	·	·	i	·	·	·	·	·	·
CCN(C(=S)NC(=O)C1CCCC1)C1CCCCC1	102	7.3*	4	96	3	i	0.012	0.03*	0.038	?	0.033*	?
S=c1[nH]nc(-c2cccs2)n1/N=C/c1c(Cl)cccc1Cl	99	34*	3	98	1	i	0.019	0.042*	0.03	0.022*	0.029*	0.019*
CC(C)(C)C(=O)Nc1cccc(-c2nc3ccccc3c(=O)o2)c1	74	-0.082	33	76	26	i	·	·	·	·	·	·
c1ccc2[nH]c(-c3ccncc3)nc2c1	90	0.7	15	88	11	i	·	·	·	·	·	·
COc1ccc(/C=C/C(=O)NC(=S)NNC(=O)Cc2cccs2)cc1	104	1.8	1	97	3	·	·	·	·	·	·	·
N#Cc1nc(-c2ccco2)oc1NCCCn1ccnc1	105	·	-2	99	1	i	·	·	·	·	·	·
O=C(CCn1c(=O)oc2ccccc21)N1CCc2ccccc21	97	·	9	106	-7	i	0.0077	0.0065	0.028	0.0068	?	0.0095

Source: PubChem (several laboratories)
